# Bioassay records: PubChem, The Scripps Research Institute Molecular Screening Center
# Compounds with a hit are over-represented: about 4.6% of the library has one in this group of screens.
# TAAR1 antagonist: human TAAR1 antagonists, primary screen, Fluo-8 calcium fluorescence, CHO RD-HGA16 cells. inhibition, % at 3 µM. AID 624466, 2012. Trace amine-associated receptor 1 (Homo sapiens), Q96RJ0. hit rate 1.5% among 360,000. antagonist;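 active = inhibition above a per-plate cutoff, the mean inhibition of test compounds on that plate plus 3 SD, cut at about 49% in these data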;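 note: 0% = DMSO plus EC80 beta-PEA response and 100% = DMSO alone without agonist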
# Target sequence (Q96RJ0 whole entry, looked up): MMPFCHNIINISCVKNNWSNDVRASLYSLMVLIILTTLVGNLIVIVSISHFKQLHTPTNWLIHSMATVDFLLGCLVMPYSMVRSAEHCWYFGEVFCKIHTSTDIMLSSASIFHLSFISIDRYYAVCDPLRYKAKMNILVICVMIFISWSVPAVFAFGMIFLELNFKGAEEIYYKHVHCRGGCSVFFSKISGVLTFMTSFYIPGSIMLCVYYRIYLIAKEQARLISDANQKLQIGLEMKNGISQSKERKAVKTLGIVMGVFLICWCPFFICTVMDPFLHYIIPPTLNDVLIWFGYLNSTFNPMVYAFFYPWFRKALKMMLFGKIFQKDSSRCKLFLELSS
#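 Test system: RD-HGA16 CHO cells with stable hTAAR1 and Gα16 / Probe or stimulus: EC80 β-phenethylamine stimulus / Times: seeding 17-24 h prior, 75-min 37 °C, 30-min RT dye loading / Detection: Fluo-8 calcium-sensitive fluorescence / Read-out basis: % inhibition scaled between DMSO and EC80 PEA controls / Repeats: singlicate, one well per test compound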
# OX1R antag-1: OX1R (HCRTR1) antagonists, primary screen, fluorescence, CHO/OX1R cells, Fluo-8 calcium, orexin A; inhibition, % at 5 µM; Fluo-8 calcium fluorescence; Orexin/Hypocretin receptor type 1 (Homo sapiens), O43613; AID 434989, 2010; hit rate 0.43% among 330,000;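 active = inhibition above its plate's threshold, mean inhibition of all tested compounds on the plate plus 3 SD, cut at about 37% in these data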;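 note: 0% = orexin A challenge wells and 100% = SB-334867-A antagonist wells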
# OX1R antag-2: antagonists of human orexin 1 receptor (OX1R); Orexin/Hypocretin receptor type 1 (Homo sapiens), O43613; OX1R-expressing cells, FRET antagonist read-out; inhibition, % at 6.6 µM; hit rate 1.8% among 330,000; AID 485270, 2010; in the data active = inhibition mostly above about 38%, no sharp cut-off; inactive = mostly below about 40%;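 note: 0% = agonist challenge alone and 100% = reference antagonist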
# CHO parental Ca: ATP-evoked calcium signal inhibitors, parental CHO, primary screen, counter-screen for OX1R antagonist project, cell-based, fluorescence, Fluo-8 calcium dye | parental CHO-K1, ATP-induced calcium, Fluo-8 fluorescence | inhibition, % at 5.6 µM | hit rate 0.63% among 330,000;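 active = inhibition above that plate's mean sample inhibition plus 3 SD, cut at about 26% in these data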;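 note: 0% = ATP-challenged DMSO wells and 100% = DMSO wells without ATP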
#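 material = parental CHO cells | also added = ATP as calcium-mobilizing challenge | dosing = single point at 5.6 µM | detection = intracellular calcium via Fluo-8 no-wash fluorescent dye | read-out = % inhibition | benchmarks = low control ATP plus DMSO, high control DMSO only | repeats = one well per compound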
# GPR7 antagonist: GPR7 receptor antagonists, primary screen, cell-based, fluorescence, single concentration; GPR7-expressing cells, fluorescence antagonist assay; inhibition, % at 4.4 µM; hit rate 1.1% among 290,000; AID 1861, 2009; in the data active = inhibition above about 16%, passing the limit was not always enough;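 note: cells stimulated with the agonist NPW; 0% = agonist with vehicle and 100% = vehicle without agonist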
# Target sequence (P48145 whole entry, looked up): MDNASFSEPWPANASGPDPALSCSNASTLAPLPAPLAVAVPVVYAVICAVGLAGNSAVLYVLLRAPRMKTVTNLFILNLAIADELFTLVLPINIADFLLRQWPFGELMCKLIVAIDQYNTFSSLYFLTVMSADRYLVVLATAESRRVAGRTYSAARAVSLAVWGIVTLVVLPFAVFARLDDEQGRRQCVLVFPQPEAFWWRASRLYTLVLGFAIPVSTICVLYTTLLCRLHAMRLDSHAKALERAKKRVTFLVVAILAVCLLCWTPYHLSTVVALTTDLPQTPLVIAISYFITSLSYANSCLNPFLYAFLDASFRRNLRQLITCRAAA
# TAAR1 ag: human TAAR1 agonists, primary screen, Fluo-8 calcium fluorescence, CHO RD-HGA16 cells | vehicle wells 0%, saturating PEA agonist 100% | activation, % at 3 µM | hit rate 0.99% among 360,000 | Trace amine-associated receptor 1 (Homo sapiens), Q96RJ0 | AID 624467, 2012;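 active = activation above the mean activation of all test compounds in the run plus 3 SD, cut at about 38% in these data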
#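 Assay system: CHO-derived RD-HGA16 cells with stable Gα16 and human TAAR1; timing: 17-24 h seeding, 75 min 37 °C dye, 30 min RT; read-out: % activation from peak over basal fluorescence ratio, DMSO-to-PEA scaled; measured by: kinetic Fluo-8 calcium fluorescence; benchmarks: low control DMSO, high control PEA (EC100); doses: 3 µM single concentration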
# GPR7 antag conf: GPR7 receptor antagonists, confirmation, cell-based, fluorescence, single concentration; shares compounds with GPR7 antagonist; hit rate 52% among 2,400; inhibition, % at 4.4 µM; GPR7-expressing cells, calcium fluorescence antagonist mode; in the data active = inhibition above about 24%;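 note: stimulated with the GPR7 agonist NPW; 0% = agonist plus vehicle and 100% = vehicle alone without agonist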
# MCHR1 antag: MCHR1 antagonists in cells, counter-screen for GPR7 antagonist project, cell-based, fluorescence, human; AID 2148, 2009; hit rate 62% among 2,400; shares compounds with GPR7 antagonist; inhibition, % at 4.4 µM; MCHR1-expressing cells, fluorescence antagonist assay; in the data active = inhibition above about 22%;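 note: 0% = vehicle with agonist and 100% = vehicle without agonist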
# * = called active by the depositor; . = no result given.
SMILES,TAAR1 antagonist,OX1R antag-1,OX1R antag-2,CHO parental Ca,GPR7 antagonist,TAAR1 ag,GPR7 antag conf,MCHR1 antag
CC1CCc2cc(F)ccc2N1C(=O)c1cccnc1 (centres undefined),-8,-10,-1,-11,26*,0,-5,1
CCOc1cc(N2CCOCC2)c(OCC)cc1NC(=O)CN1C(=O)N(C)C2(CCCCC2)C1=O,-24,-18,1,-10,.,4,.,.
Clc1ccc(OCCOCCN2CCc3ccccc3C2)c(Cl)c1,-27,-16,13,-12,30*,36,17,30*
CC1(c2ccccc2)NC(=O)N(CC(=O)Nc2ccc(S(=O)(=O)Nc3ncccn3)cc2)C1=O (centres undefined),-7,-8,6,0,.,0,.,.
Cc1ccccc1OCCNc1cc(N2CC(C)NC(C)C2)ccc1[N+](=O)[O-] (centres undefined),23,-10,9,19,39*,49*,53*,67*
C[C@H]1CN([C@@H](C)CO)C(=O)CCCn2nncc2CO[C@H]1CN(C)C(=O)Nc1ccnc(N2CCOCC2)c1,-7,.,.,.,.,0,.,.
COC(=O)[C@]12C[C@H](CC(=O)NCc3ccccc3)C(=O)N(Cc3ccccc3)C1=C[C@H](C1CCCC1)O[C@@H]2C,-12,.,.,.,.,-1,.,.
CCOc1ccccc1N(CC(=O)Nc1ccc(OC)cc1)S(=O)(=O)c1ccccc1,20,-27,18,-24,-2,1,.,.
COC(=O)C1=CN(c2ccc3c(c2)OCO3)C(N)=C(C#N)C1c1ccc(-c2ccccc2)cc1 (centres undefined),-25,.,.,.,.,0,.,.
Cc1ccc(NC(=O)c2ccccc2F)cc1S(=O)(=O)N1CCCCCC1,-4,-35,5,-4,22*,-1,-10,54*
CC1(C(=O)NS(=O)(=O)c2ccc(Cl)cc2)CCN1C(=O)CC1CC1 (centres undefined),-15,.,.,.,.,2,.,.
CCCCC(O)(CCCC)C(=O)NN(C(=O)OC)c1ccc(C)cc1,-66,-28,9,-20,23*,-1,9,10
O=C(c1cc(COc2ccc(F)c(F)c2)on1)N1CCN(C2CCCCC2)C(=O)C1,26,8,14,19,27*,15,11,4
N#Cc1c(-c2ccccc2)cc2nc3ccccc3n2c1N,41,-20,20,-21,-4,4,.,.
O=C(NCc1nnnn1-c1ccc(F)cc1)c1ccc([N+](=O)[O-])o1,-13,-3,54*,4,.,0,.,.
COc1ccnc(Oc2ccc(F)cc2)c1C(=O)N/C=N/OCc1ccc(F)cc1,19,3,5,-7,.,49*,.,13
Cc1cc(C)c2c(=O)n3c(nc2c1)C(C)NC(=O)c1cccnc1-3 (centres undefined),-3,.,.,.,.,-1,.,.
CCOC(=O)N1CCN(S(=O)(=O)c2cc(OCC(=O)NC3CCCCC3)c(C)cc2Cl)CC1,21,-29,-1,-16,1,20,.,.
O=C(CN(C(=O)c1csnn1)c1cccc(F)c1)NC1CCCC1,8,-1,5,-7,28*,-2,4,1
Cc1cnc(CNC(=O)c2ccc3oc(Cc4ccc(Cl)cc4)nc3c2)cn1,-16,2,12,-2,23*,4,23,20
O=c1c2ccccc2oc2cc(C#Cc3ccccn3)ccc12,2,-8,13,-2,.,9,.,.
CC(NCCC(Cc1ccccc1)c1ccco1)c1ccccc1 (centres undefined),-7,-14,8,-2,24*,3,41*,50*
COc1cccc(-c2cc(NC(C)=O)c3ncc(-c4ccc(OC)c(OC)c4)n3c2)c1,26,.,.,.,.,3,.,.
Cc1cc2cc(CNC(=S)Nc3ccc(OC(F)F)cc3)ccc2n1C,-36,-2,16,4,50*,9,-12,51*
C[C@@H]1O[C@H](C2CCCC2)Cc2[nH]c(=S)[nH]c(=O)c21,-8,.,.,.,.,2,.,.
SMILES,TAAR1 antagonist,OX1R antag-1,OX1R antag-2,CHO parental Ca,GPR7 antagonist,TAAR1 ag,GPR7 antag conf,MCHR1 antag
CCOC(=O)c1c(C)[nH]c(C(=O)COC(=O)c2ccco2)c1C,-9,-24,4,-1,.,3,.,.
COc1cccc(-c2c(C(=O)N/N=C/C3CC=CCC3)nnn2-c2nonc2N)c1 (centres undefined),-3,-11,34,-1,-8,4,.,.
O=C(Nc1ccc(OC(F)F)cc1)Nc1cccc(C(F)(F)F)c1,36,50*,45*,60*,39*,11,54*,68*
CCc1ccc(OCc2nnc(NC(=O)c3cccs3)s2)cc1,-5,2,9,-5,25*,19,-3,-2
CN(C1CCCCC1)S(=O)(=O)c1ccc(C(=O)N2CCN(c3nc4ccccc4s3)CC2)cc1,-3,-17,6,-10,22*,0,17,44*
CN(Cc1ccccc1)C(=O)c1cccnc1,-9,-1,5,-6,-13,3,.,.
CCCSc1ccc([C@@H]2[C@@H]3C(=O)N(CC)C(=O)[C@@H]3[C@]3(C(=O)OC)CCCCN23)cc1OC,7,-15,7,-39,.,1,.,.
CC1(Oc2ccccc2-c2ccn[nH]2)CCN(Cc2ccc(OC(F)(F)F)cc2)C1 (centres undefined),9,.,.,.,.,2,.,.
CC(Oc1ccc(NC(=O)c2ccco2)cc1)C(=O)N1c2ccccc2CC1C (centres undefined),-11,-25,25,-12,35*,1,14,19
S=C(Cc1ccccc1)Nc1ccccc1,19,.,.,.,.,0,.,.
Cc1ccc(CN2C(=O)c3ccccc3Sc3ccc(C(=O)NCCCN4CCOCC4)cc32)cc1,10,6,14,-11,29*,23,40*,19
CN1CCN(S(=O)(=O)c2cccc(C(=O)NCCOc3ccccc3F)c2)CC1,7,-11,-4,-13,-7,1,.,.
COc1ccc(Nc2nnc(-c3ccc(O)cc3)c3ccccc23)cc1,-5,-7,14,6,61*,15,71*,74*
CC1CCN(CC(O)COC2CC(C)CCC2C(C)C)CC1 (centres undefined),-1,-7,11,-26,23*,14,18,15
COc1ccc(-c2ncncc2-c2csc(C)n2)c(O)c1,-23,-10,-4,-8,17*,2,.,.
